Reference: ChEMBL document CHEMBL3860025, “Antiproliferative and Anti-inflammatory Withanolides from Physalis angulata” (J Nat Prod, 2016)

Key:
[1] = Antiproliferative activity against human C4-2B cells assessed as inhibition of cell viability after 48 hrs by MTT reduction assay; assay type: functional, cell-based; conditions: LNCaP C4-2B
Procedure, shortened: (§1)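 Cells grown in RPMI-1640 or EMEM with 10% FBS at 37 °C under 5% CO2. Seeded at 1 × 10^4 cells/well for 12 h, then exposed to a range of compound concentrations for 48 h. Viability read by MTT reduction. 5-Fluorouracil was the positive control. Each assay was repeated three times, and IC50 reported as mean ± SD.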

[2] = Antiproliferative activity against human 22Rv1 cells assessed as inhibition of cell viability after 48 hrs by MTT reduction assay; assay type: functional, cell-based, CWR22R; conditions: 22Rv1, 48 h; procedure, shortened: as §1
[3] = Antiproliferative activity against human 786-0 cells assessed as inhibition of cell viability after 48 hrs by MTT reduction assay; assay type: functional, cell-based; conditions: 786-0, 48 h; procedure, shortened: as §1
[4] = Antiproliferative activity against human A498 cells assessed as inhibition of cell viability after 48 hrs by MTT reduction assay; assay type: functional, cell-based; conditions: A498, 48 h; procedure, shortened: as §1
[5] = Antiproliferative activity against human ACHN cells assessed as inhibition of cell viability after 48 hrs by MTT reduction assay; assay type: functional, cell-based; procedure, shortened: as §1
[6] = Antiproliferative activity against human A375-S2 cells assessed as inhibition of cell viability after 48 hrs by MTT reduction assay; assay type: functional, cell-based; conditions: A375-S2, 48 h; procedure, shortened: as §1
[7] = Antiinflammatory activity in mouse RAW264.7 cells assessed as inhibition of LPS-induced nitric oxide production after 24 hrs by Griess assay; assay type: functional, cell-based; conditions: RAW264.7, 24 h
Procedure, shortened: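 RAW 264.7 macrophages seeded at 1 × 10^6 cells/well, then incubated 24 h at 37 °C with LPS (1 μg/mL), with or without test compounds. NO measured by Griess reagent (0.1% N-(1-naphthyl)ethylenediamine plus 1% sulfanilamide in 5% H3PO4), absorbance at 540 nm. NO concentration and inhibition rate calculated from a standard curve. Hydrocortisone served as positive control.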

| Structure (SMILES) | IC50 [1] [µM] | IC50 [2] [µM] | IC50 [3] [µM] | IC50 [4] [µM] | IC50 [5] [µM] | IC50 [6] [µM] | IC50 [7] [µM] |
| --- | --- | --- | --- | --- | --- | --- | --- |
| CC(=O)O[C@H]1[C@@H]2O[C@]2([C@H](C)[C@H]2CC(C)=C(C)C(=O)O2)[C@@]2(C)CC[C@H]3[C@@H](C[C@@H](O)[C@@]4(Cl)CC=CC(=O)[C@]34C)[C@@]12O | 1.07 | 2.28 | 0.69 | 0.52 | 0.78 | 5 | 1.42 |
| CC(=O)O[C@H]1C=C([C@H](C)[C@H]2CC(C)=C(C)C(=O)O2)[C@@]2(C)CC[C@H]3[C@@H](C[C@H](O)[C@]4(O)CC=CC(=O)[C@]34C)[C@@]12O | > 10 | > 10 | > 10 | > 10 | > 10 | > 10 | 11.6 |
| CC(=O)O[C@H]1C[C@H]([C@H](C)[C@H]2CC(C)=C(C)C(=O)O2)[C@@]2(C)CC[C@H]3[C@@H](C[C@H]4O[C@]45CC=CC(=O)[C@]35C)[C@@]12O | 0.49 | 0.9 | 0.39 | 0.71 | 0.73 | 7.43 | 1.36 |
| CO[C@H]1CC(=O)[C@]2(C)[C@H]3CC[C@]4(C)C([C@H](C)[C@H]5CC(C)=C(C)C(=O)O5)=C[C@H](OC(C)=O)[C@@]4(O)[C@@H]3C[C@H]3O[C@]32C1 | 1.15 | 2.23 | 2.43 | 4.7 | 7.5 | > 10 | 5.56 |
| CC1=C(C)C(=O)O[C@@H]([C@]2(C)OC(=O)[C@]34CC[C@H]5[C@@H](CC=C6CC=CC(=O)[C@@]65C)[C@@](O)(O3)[C@@H](O)C[C@H]24)C1 | > 10 | > 10 | > 10 | > 10 | > 10 | > 10 | 25.9 |
| CC1=C(C)C(=O)O[C@@H]([C@@H](C)C2=C[C@@H]3OC(C)(C)O[C@@]34[C@@H]3C[C@@H](O)[C@@]5(O)CC=CC(=O)[C@]5(C)[C@H]3CC[C@]24C)C1 | > 10 | > 10 | > 10 | > 10 | > 10 | > 10 | 55.9 |
| CC(=O)O[C@H]1[C@@H]2O[C@]2([C@H](C)[C@H]2CC(C)=C(C)C(=O)O2)[C@@]2(C)CC[C@H]3[C@@H](C[C@H]4O[C@]45CC=CC(=O)[C@]35C)[C@@]12O | > 10 | > 10 | > 10 | > 10 | > 10 | > 10 | 2.54 |
| CC1=C(C)C(=O)O[C@@H]([C@@H](C)[C@]23O[C@H]2[C@H](O)[C@]2(O)[C@@H]4C[C@@H](O)[C@@]5(O)CC=CC(=O)[C@]5(C)[C@H]4CC[C@@]23C)C1 | > 10 | > 10 | > 10 | > 10 | > 10 | > 10 | > 100 |
| CO[C@H]1C=C([C@H](C)[C@H]2CC(C)=C(C)C(=O)O2)[C@@]2(C)CC[C@H]3[C@@H](C[C@@H](O)[C@@]4(O)CC=CC(=O)[C@]34C)[C@@]12O | > 10 | > 10 | > 10 | > 10 | > 10 | > 10 | 11.4 |
| CC(=O)O[C@H]1C[C@H]([C@H](C)[C@H]2CC(C)=C(C)C(=O)O2)[C@@]2(C)CC[C@H]3[C@@H](C[C@@H](O)[C@@]4(O)CC=CC(=O)[C@]34C)[C@H]12 | > 10 | 11.6 | > 10 | > 10 | > 10 | > 10 | 17.6 |
| CO[C@@H]1C=C([C@H](C)[C@H]2CC(C)=C(C)C(=O)O2)[C@@]2(C)CC[C@H]3[C@@H](C[C@@H](O)[C@@]4(O)CC=CC(=O)[C@]34C)[C@@]12O | > 10 | > 10 | > 10 | > 10 | > 10 | > 10 | 18.7 |
| CC(=O)O[C@H]1C[C@@](O)([C@H](C)[C@H]2CC(C)=C(C)C(=O)O2)[C@@]2(C)CC[C@H]3[C@@H](C[C@@H](O)[C@@]4(O)CC=CC(=O)[C@]34C)[C@@]12O | > 10 | > 10 | > 10 | > 10 | > 10 | > 10 | > 100 |
| CO[C@]12CC=CC(=O)[C@]1(C)[C@H]1CC[C@@]3(C)[C@@](O)([C@@H]1C[C@H]2O)[C@@H](OC(C)=O)[C@@H]1O[C@@]13[C@H](C)[C@H]1CC(C)=C(C)C(=O)O1 | > 10 | > 10 | > 10 | > 10 | > 10 | > 10 | 6.36 |
| CC(=O)O[C@H]1[C@@H]2O[C@]2([C@H](C)[C@H]2CC(C)=C(C)C(=O)O2)[C@@]2(C)CC[C@H]3[C@@H](C[C@@H](O)[C@@]4(O)CC=CC(=O)[C@]34C)[C@@]12O | > 10 | > 10 | > 10 | > 10 | > 10 | > 10 | 59.5 |
| CC(=O)O[C@H]1C=C([C@H](C)[C@H]2CC(C)=C(C)C(=O)O2)[C@@]2(C)CC[C@H]3[C@@H](C[C@H]4O[C@]45CC=CC(=O)[C@]35C)[C@]12O | 0.18 | 0.63 | 0.66 | 0.66 | 1.08 | 3.39 | 3.02 |
| CC1=C(C)C(=O)O[C@@H]([C@@H](C)C2=C[C@@H]3O[C@@H](C)O[C@@]34[C@@H]3C[C@@H](O)[C@@]5(O)CC=CC(=O)[C@]5(C)[C@H]3CC[C@]24C)C1 | > 10 | > 10 | > 10 | > 10 | > 10 | > 10 | 11.2 |
| CC(=O)O[C@H]1C[C@H]([C@H](C)[C@H]2CC(C)=C(C)C(=O)O2)[C@@]2(C)CC[C@H]3[C@@H](C[C@@H](O)[C@@]4(O)CC=CC(=O)[C@]34C)[C@@]12O | > 10 | > 10 | > 10 | > 10 | > 10 | > 10 | 43.8 |
| CC1=C(C)C(=O)O[C@@H]([C@@H](C)C2=C[C@H](O)[C@]3(O)[C@@H]4C[C@@H](O)[C@@]5(O)CC=CC(=O)[C@]5(C)[C@H]4CC[C@]23C)C1 | > 10 | > 10 | > 10 | > 10 | > 10 | > 10 | 36.5 |
